Bioassay records as filed in PubChem.
HNF4A DNA FP – change in binding of human HNF4 alpha to DNA; AID 1224865; 360,000 tested, 0.3% active; P41235; HNF4a-FITC DNA binding, fluorescence polarization, 1 h; activity change, % at 10 µM; in the data active means activity change above about 30%, passing the limit was not always enough
Target sequence (P41235 whole entry, looked up): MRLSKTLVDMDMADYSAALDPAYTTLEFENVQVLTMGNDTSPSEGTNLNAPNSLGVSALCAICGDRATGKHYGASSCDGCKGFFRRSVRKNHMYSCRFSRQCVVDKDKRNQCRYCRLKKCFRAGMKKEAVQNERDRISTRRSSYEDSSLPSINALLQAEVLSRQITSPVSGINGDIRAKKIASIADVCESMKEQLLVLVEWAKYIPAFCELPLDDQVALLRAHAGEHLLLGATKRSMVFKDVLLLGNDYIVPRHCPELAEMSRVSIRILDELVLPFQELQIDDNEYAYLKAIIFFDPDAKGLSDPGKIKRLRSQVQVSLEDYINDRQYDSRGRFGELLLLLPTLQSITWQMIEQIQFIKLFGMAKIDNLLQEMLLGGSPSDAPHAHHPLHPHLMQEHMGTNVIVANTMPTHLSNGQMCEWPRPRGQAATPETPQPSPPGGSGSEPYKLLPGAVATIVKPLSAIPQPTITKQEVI
CSN deneddyl inh – blocks human CSN-mediated cullin deneddylation | inhibition, % at 12.5 µM | Purified CSN, SCF-Nedd8-OG deneddylation, fluorescence polarization | AID 651999 | 360,000 tested, 0.38% active | Q92905;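 active means pattern-corrected inhibition above about 35%, with an unprinted fluorescence ratio check between 0.5 and 1.5, limit read from the data, passing the limit was not always enough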;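 further: 0% = enzyme with substrate and 100% = substrate without enzyme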
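Assay system: Purified human Csn5 enzyme expressed in HEK293T cells | Amount: Enzyme 0.24 nM | Measured by: Fluorescence polarization readout | Medium: Tris/NaCl/DTT buffer, pH 7.5 | Compound dosing: One concentration, 12.5 µM, 0.25% DMSO | Times: 90 min incubation of compound, enzyme and substrate at room temperature | Control set: no-enzyme wells high, enzyme-with-substrate wells low | Read-out: % inhibition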
NR1D1 modulator – Rev-erb alpha (human) modulation | activity, % at 10 µM | P20393 | 370,000 tested, 0.79% active | Rev-erbα–FITC-DNA binding, fluorescence polarization, 90 min | AID 1259318;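 active means activity above about 14%, limit read from the data; passing the limit was not always enough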;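 further: 0% = DMSO wells with 35 nM protein and 100% = DMSO wells with 750 nM protein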
TPT1 inhibitor – blocks Candida albicans tRNA 2'-phosphotransferase. recombinant caTPT1, FP RNA substrate dephosphorylation. inhibition, % at 5 µM. 300,000 tested, 0.81% active;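 active means inhibition above the mean of all tested compounds plus 3 SD, set per screening campaign, cut at about 24% in these data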;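 further: plate controls were DMSO alone for no effect and ferristatin control at 100 nM for full effect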
Rev-erbA confirm – confirmation of modulators of human Rev-erb alpha DNA binding. shares compounds with NR1D1 modulator. Rev-erb alpha FITC-DNA binding, fluorescence polarization, 90 min. activation, % at 25 µM. 3,000 tested, 61% active. AID 1259319;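 active means activation at or above a set limit, or at least 3 SD above the negative control mean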;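 further: 0% = 35 nM protein with DMSO and 100% = 750 nM protein high control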
RORg DNA counter – affects RORgamma DNA binding in a Rev-erb alpha counter-screen; shares compounds with NR1D1 modulator; purified RORgamma protein-FITC-DNA binding, fluorescence polarization; IC50, µM; 910 tested, 8% active; AID 1259320;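 active means Compounds whose fitted half-maximal concentration for disrupting protein-DNA binding is below 10 micromolar; the record names Rev-erb in its text, so the target is in doubt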
* marks the source's active call; other numbers are inactive results. Only some compounds are listed: those with a hit (about 1.7% of all), similar ones and a draw of the others.

`COc1ccc(C=Cc2ccc3ccccc3n2)c(OC)c1` gave HNF4A DNA FP 4.9, CSN deneddyl inh -70.8, NR1D1 modulator 20.1* and Rev-erbA confirm 8.9.
For O=C(Nc1nc(-c2ccccc2)c(-c2ccccc2)s1)c1ccc(S(=O)(=O)N2CCCCC2)cc1 the results were HNF4A DNA FP 2.7, CSN deneddyl inh 0.7, NR1D1 modulator -2.7 and TPT1 inhibitor -3.7.
`O=C(N[C@@H](Cc1cccnc1)C(=O)N1CCC[C@H]1C(=O)NCCc1ccccc1Cl)C1CC1` gave NR1D1 modulator 0.2.
For CC(C)(C)C(=O)N1CCC[C@]2(CC[C@H](CCC#N)O2)C1 the results were NR1D1 modulator 2.3.
Screening CC(=O)C1(C(=O)N2CCOCC2)CC(c2ccccc2C(F)(F)F)=NO1 (centres undefined) returned NR1D1 modulator 4.1.
`O=S1(=O)c2ccc(N3CCSCC3)cc2Oc2ccccc2CN1Cc1cn(Cc2ccc(Cl)cc2)nn1` gave NR1D1 modulator 18.5.
Screening Cc1c(C)c2ccc(OCC(=O)Nc3ccc(S(N)(=O)=O)cc3)c(C)c2oc1=O returned HNF4A DNA FP 2.8, CSN deneddyl inh 13.8, NR1D1 modulator 25.3*, TPT1 inhibitor 2.5 and Rev-erbA confirm 11.1.
Screening O=C(N[C@@H](Cc1cccnc1)C(=O)N1CCC[C@H]1C(=O)NCCc1ccccc1Cl)c1ccc(Cl)c(Cl)c1 returned NR1D1 modulator 1.8.
Screening O=C(CCCn1c(=O)c2cccn2c2cccnc21)NCc1cccc(Br)c1 returned HNF4A DNA FP -0.6, CSN deneddyl inh 3.3, NR1D1 modulator 44.9*, TPT1 inhibitor 4.9 and Rev-erbA confirm 19.0*.
Screening CCOC(=O)COc1c(Cl)cc(C2NC(=S)NC(c3ccccc3)=C2C(C)=O)cc1OCC (centres undefined) returned HNF4A DNA FP 0.0, CSN deneddyl inh -5.0, NR1D1 modulator 34.1*, TPT1 inhibitor -1.6, Rev-erbA confirm 31.2* and RORg DNA counter >40.
For COCCn1c(=NC(=O)CCS(=O)(=O)c2ccccc2)sc2cc(C(=O)OC)ccc21 the results were HNF4A DNA FP 3.9, CSN deneddyl inh 1.8, NR1D1 modulator 204.5*, TPT1 inhibitor 1.0, Rev-erbA confirm 137.3* and RORg DNA counter >40.
For CC(C)Cc1ccc(-c2cc3nc(NCCc4ccc(S(N)(=O)=O)cc4)ccn3n2)cc1 the results were HNF4A DNA FP 6.4, CSN deneddyl inh -2.4, NR1D1 modulator 34.8* and Rev-erbA confirm 24.4*.
`Cc1ccc(Cc2c(-c3ccc(C#N)cc3)nc3ccc(Br)cn23)cc1` gave HNF4A DNA FP 0.1, CSN deneddyl inh 4.8, NR1D1 modulator 28.7* and Rev-erbA confirm 6.1.
For O=C(Nc1ccc(S(=O)(=O)C(F)F)cc1)c1ccc2c(=O)n3c(nc2c1)CCC3 the results were HNF4A DNA FP 1.3, CSN deneddyl inh -1.2, NR1D1 modulator 20.4*, TPT1 inhibitor 1.6 and Rev-erbA confirm 9.2.
`COc1cccc(/C=C/C(=O)OCC(=O)NCCC2=CCCCC2)c1OC` gave HNF4A DNA FP -0.9, CSN deneddyl inh -0.9 and NR1D1 modulator 2.7.
For COC(=O)c1ccc(S(=O)(=O)NCCSc2nnc3c4ccccc4n(C)c3n2)cc1 the results were HNF4A DNA FP 6.7, CSN deneddyl inh -0.3, NR1D1 modulator 29.2*, TPT1 inhibitor 0.3 and Rev-erbA confirm 17.7*.
`Cc1sc2ncnc(SCC(=O)NC(=O)c3cccn3C)c2c1C` gave HNF4A DNA FP 3.1, CSN deneddyl inh -1.1, NR1D1 modulator 38.9*, TPT1 inhibitor 1.6 and Rev-erbA confirm 25.3*.
For CCc1ccc(/C=C2\SC(=S)N(CCCC(=O)Nc3cc(C)on3)C2=O)cc1 the results were HNF4A DNA FP 3.7, CSN deneddyl inh -3.6 and NR1D1 modulator 6.1.
Screening Cc1ccc(-n2c(-c3cccs3)nc3nc4ccccc4nc32)cc1 returned NR1D1 modulator -2.4 and TPT1 inhibitor -37.6.
For CN(C)c1ccc(N=Nc2ccccc2C(=O)OCC(=O)NCC2CCCCC2)cc1 the results were HNF4A DNA FP 1.4, CSN deneddyl inh 3.5, NR1D1 modulator 28.6*, TPT1 inhibitor 1.1, Rev-erbA confirm 35.9* and RORg DNA counter >40.
